Measurements published in article PMC12376068 (Protein Science : A Publication of the Protein Society, 2025).
Bridge positions count the residues as written; N and C are the ends. Square brackets hold non-standard residues; d marks the D form. Ends that are not written are not given here. I, II: the chains in the order shown. propargylglycine(fluorescein) = propargylglycine labeled with fluorescein azide by click chemistry; PEG10 = NCCOCCOCCOCCOCCOCCOCCOCCOCCOCCOCCC(=O)O

What was measured:
hPD-L1 = hPD-L1 (Homo sapiens, UniProt Q9NZQ7); test: Biolayer interferometry; type: binding
Chain of hPD-L1 (Q9NZQ7 19-238 limits assumed): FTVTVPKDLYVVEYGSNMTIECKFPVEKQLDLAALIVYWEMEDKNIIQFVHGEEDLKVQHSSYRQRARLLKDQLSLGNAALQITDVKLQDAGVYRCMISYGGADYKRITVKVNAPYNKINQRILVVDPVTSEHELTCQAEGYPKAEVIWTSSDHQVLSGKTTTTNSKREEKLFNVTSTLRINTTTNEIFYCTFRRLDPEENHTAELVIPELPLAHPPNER
In short: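 Extracellular-domain hPD-L1 was expressed in HEK293F cells, Ni-NTA purified and BirA-biotinylated. At 1 μg mL−1 it was loaded onto streptavidin biosensors to 1.4 nm, with PD-L1-free sensors as reference. Association ran 180 s and dissociation 900 s in assay buffer. Sensorgrams were normalized to no-peptide and globally fit to a 1:1 Langmuir model. Duplicates; means and fitting errors reported.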

[1] = biological target: mouse PD-L1 (mPD-L1) on CHO cells (Mus musculus, UniProt Q9EP73); test: Flow cytometry binding to CHO cells expressing mouse PD-L1; type: cell-based; details: highest concentration tested, 1200 nM (Figure S15E)
Chain of mouse PD-L1 (mPD-L1) on CHO cells (Q9EP73 19-290): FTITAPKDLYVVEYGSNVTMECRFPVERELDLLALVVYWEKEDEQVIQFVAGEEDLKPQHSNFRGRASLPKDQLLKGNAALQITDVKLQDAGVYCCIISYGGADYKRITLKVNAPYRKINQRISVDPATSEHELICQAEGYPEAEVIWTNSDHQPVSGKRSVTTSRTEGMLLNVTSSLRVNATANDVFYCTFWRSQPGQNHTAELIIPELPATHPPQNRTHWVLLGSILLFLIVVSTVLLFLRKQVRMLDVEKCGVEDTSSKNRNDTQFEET

[2] = biological target: T1, human PD-L2 (hPD-L2) on CHO cells (Homo sapiens, UniProt Q9BQ51); test: Flow cytometry binding to CHO cells expressing human PD-L2; type: cell-based; details: highest concentration tested, 1200 nM (Figure S15E)
T1 sequence (Q9BQ51 20-273): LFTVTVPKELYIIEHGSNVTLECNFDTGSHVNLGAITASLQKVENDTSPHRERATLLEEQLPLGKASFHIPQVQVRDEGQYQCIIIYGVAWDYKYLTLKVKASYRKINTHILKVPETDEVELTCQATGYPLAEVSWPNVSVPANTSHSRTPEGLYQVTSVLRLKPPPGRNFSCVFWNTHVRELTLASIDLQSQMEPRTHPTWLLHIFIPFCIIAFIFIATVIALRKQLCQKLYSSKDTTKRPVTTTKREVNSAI
In short: (§1)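 CHO cells stably transfected with hPD-L2, or MDA-MB-468 cells, were grown in DMEM with 10% heat-inactivated FBS. They were lifted with trypsin-EDTA and resuspended in serum-free medium at 200,000 cells per well. Cells were incubated 1 h at 4°C in the dark with a dilution series of fluorescein-conjugated test peptide in cold 1:1 PBS:SF medium. After three cold-PBS washes, live single-cell fluorescence was read by flow cytometry (488 nm excitation).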

[3] = Peptide solubility and aggregation; type: physicochemical; details: all conditions tested for CD spectroscopy
In short: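 Lyophilized peptide was reconstituted in phosphate buffer (15 mM pH 6.5 or 50 mM pH 4.5) containing 10–20% MeOH or TFE. Samples were vortexed and sonicated 5 min. Concentration was set by absorbance at 280 nm, using 5500 M−1 cm−1 per Trp and 1490 M−1 cm−1 per Tyr. Absorbance had to stay constant over 20 min to exclude aggregation.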

[4] = biological target: hPD-L1 on the surface of CHO cells (Homo sapiens, UniProt Q9NZQ7); test: Flow cytometry binding to CHO hPD-L1 cells; type: cell-based; details: flow cytometry (Figure S15D)
Chain of hPD-L1 on the surface of CHO cells (Q9NZQ7 19-290): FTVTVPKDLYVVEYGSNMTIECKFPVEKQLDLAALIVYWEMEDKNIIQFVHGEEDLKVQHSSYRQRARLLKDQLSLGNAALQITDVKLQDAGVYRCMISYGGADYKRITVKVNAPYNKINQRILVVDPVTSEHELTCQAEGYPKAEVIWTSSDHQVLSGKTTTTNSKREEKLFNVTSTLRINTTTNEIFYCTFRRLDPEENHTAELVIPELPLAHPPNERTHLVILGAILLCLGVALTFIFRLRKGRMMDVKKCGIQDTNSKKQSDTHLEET

[5] = Far-UV CD thermal denaturation; type: physicochemical; details: pH 6.5, 0-90°C
In short: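 Peptide was prepared in PB/MeOH 80:20 (15 mM PB pH 6.5 or 50 mM pH 4.5) at 17–70 μM, set by UV absorbance, in a 0.1 cm quartz cuvette. Far-UV spectra were taken at 190–270 nm, averaged over eight scans, with solvent blank subtracted. The ramp ran 0–90°C at 45°C per hour under nitrogen. Melts used molar ellipticity at 220 or 222 nm; first-derivative maxima gave transitions.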

[6] = cited from earlier work
MDA-MB-468 cells = test: Flow cytometry binding to hPD-L1-negative MDA-MB-468 cells; type: cell-based, human; details: SPAM2-fluorescein dilution series
In short: as §1

PD-1/hPD-L1 interaction = PD-1/hPD-L1 interaction (Homo sapiens, UniProt Q9NZQ7); test: PD-L1 T-cell reactivation assay; type: cell-based; details: 5 μM peptide, 6 h at 37 °C, Bio-Glo luminescence, RLU relative to vehicle
Chain of PD-1/hPD-L1 interaction (Q9NZQ7 19-290): as above

[7] = biological target: human PD‐L1 stably expressed on CHO cells (human, UniProt Q9NZQ7 19-290); test: flow cytometry on cells
Chain of human PD‐L1 stably expressed on CHO cells (Q9NZQ7 19-290): as above

I: MYSSTDHILNKFLILHYALNPT[PEG10]K-NH2 / II: MYSSTDHILNKFLILHYALNPT[PEG10] (amide I:24-II:C) [SPAM4]
koff (hPD-L1): 0.000219 ± 4e-06 s⁻¹
kon (hPD-L1): 2.23e+06 ± 110000 M⁻¹ s⁻¹
binding to CHO-mPD-L1 cells [1]: no binding
binding to CHO-hPD-L2 cells [2]: no binding
solubility [3]: low solubility

MALPIFSNTYLSHTDLKNYHILGSSSSGS [SPAM3 scrambled]
binding of sequence-scrambled peptides to CHO-hPD-L1 cells [4]: no significant binding

MPIFLDHILNKFWILHYA-NH2 [SPAM]
koff (hPD-L1): 0.049 ± 0.0009 s⁻¹
kon (hPD-L1): 1.41e+06 ± 30000 M⁻¹ s⁻¹
Kd (hPD-L1; K D by BLI, BLI, mean of duplicate): 38 ± 1 nM
temperature above which irreversible aggregation occurs in thermal denaturation [5]: above 50 °C
serum stability (ex vivo) ([6]; ref Kamalinia et al., 2020): acceptable serum stability

SPAM2‐fluorescein: SPAM2 with C-terminal propargylglycine labeled with fluorescein azide by click chemistry (MWSRSDHNLNKFWILHYSANPS-{propargylglycine(fluorescein)}; also: fluorescein azide attached by click chemistry)
labeling of hPD-L1-negative cells (MDA-MB-468 cells): no concentration‐dependent labeling

MWSRSDHNLNKFWILHYSANPS-NH2 [SPAM2]
koff (hPD-L1): 0.00264 ± 2e-05 s⁻¹
kon (hPD-L1): 8.78e+06 ± 210000 M⁻¹ s⁻¹
signal restored in T-cell reactivation assay (PD-1/hPD-L1 interaction): more than 50%

MYSSTDHILNKFLILHYALNPT-NH2 [SPAM3]
koff (hPD-L1): 0.00146 ± 1e-05 s⁻¹
kon (hPD-L1): 5.78e+06 ± 80000 M⁻¹ s⁻¹

SGQYASYHCWCWRDPGRSGGSK [TPP-1, reference compound]
serum stability ([6]; ref Hu et al., 2019): poor serum stability

MSLANYNWSHPSRKDNIHWSLFGSSSSGS [SPAM2 scrambled]
binding of sequence-scrambled peptides to CHO-hPD-L1 cells [4]: no significant binding

MYSSTDHILNKFLILHYALNPT (also: fluorescein (position not given here)) [fluorescein‐labeled SPAM3]
Kd [7]: 5.15 nM

MWSRSDHNLNKFWILHYSANPS (also: fluorescein (position not given here)) [SPAM2‐fluorescein]
Kd [7]: 15.3 nM
